Results published in paper PMC4238591 (Analytical Chemistry, 2014).
Several values for one entry are separate records, joined by “and”; a condition that tells them apart may be missing. Equal entries are not always repeated. Where two headings read alike, the source gives them in different places.

Experiments:
[1] = fluorescence; 1 mol % GM1; Hill–Waud model; cited from earlier work
[2] = SHG isotherm of nonspecific binding of CTB to pure DOPC bilayer; conditions: entire CTB concentration range examined (0.22 to 13 nM)
[3] = type: binding, Ovine
[4] = SPR, 120–240 nM CTB, cited from earlier work
[5] = SHCS of PnA binding to 5 mol % GM1-doped DOPC lipid bilayer; design: species or system Ovine; conditions: for equilibrium binding affinity Ka: eq 2
[6] = SHCS of nonspecific binding of PnA to pure DOPC bilayer; conditions: 0.43, 3 and 12 μM PnA, pure DOPC bilayer without GM1
Outline: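 Data were recorded after steady-state equilibrium on each laser pulse (20 Hz, 50 ms step). For each protein concentration, 20 sets of 5000 points each (1.4 h) were taken. Each set's FFT was multiplied by its complex conjugate, the sets were averaged, and the result was inverse-transformed to give the autocorrelation. Time-zero points were normalized to matching specific-binding data (5 mol % GM1 in DOPC).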

[7] = system: N-acetylgalactose receptors on Chinese hamster ovarian (CHO) cells; conditions: lectin iodination, PnA 10–60 μM, at least 1 h incubation; cited from earlier work
[8] = cited from earlier work
[9] = [PnA] 0.43 μM, 5 mol % GM1, SHCS
[10] = [PnA] 3.0 μM, 5 mol % GM1, SHCS
[11] = [PnA] 12.2 μM, 5 mol % GM1, SHCS

With CTB as the molecule, how does the Ka [1] read?
The Ka was “(3.2 ± 0.7) × 10^9 M ^–1”.

What about the Kd [1] of the same molecule?
The Kd was 310 pM.

What about the “n (Hill coefficient)” value [1] of the same molecule?
Its value is 1.9.

What about the nonspecific binding [2] of the same molecule?
The nonspecific binding was “negligible nonspecific binding”.

What about the koff [3] of the same molecule?
Its koff is 3.6 ± 0.5 ×10^–5 s^–1 and 3.2 ± 0.4 ×10^–5 s^–1 and 2.5 ± 0.2 ×10^–5 s^–1.

And the kon ([4]; 5 mol % GM1-doped lipid bilayer)?
The kon was 1.27 × 10^6 M^–1·s^–1.

What about the Kd ([4]; steady-state equilibrium) of the same molecule?
Its Kd is 4.61 pM.

B1: PnA: Peanut (Arachis hypogaea) agglutinin, tetrameric lectin that binds specifically to terminal D-galactosyl groups; from Sigma-Aldrich (protein, UniProt P02872 24-273, looked up)
Galactose-binding lectin: AETVSFNFNSFSEGNPAINFQGDVTVLSNGNIQLTNLNKVNSVGRVLYAMPVRIWSSATGNVASFLTSFSFEMKDIKDYDPADGIIFFIAPEDTQIPAGSIGGGTLGVSDTKGAGHFVGVEFDTYSNSEYNDPPTDHVGIDVNSVDSVKTVPWNSVSGAVVKVTVIYDSSTKTLSVAVTNDNGDITTIAQVVDLKAKLPERVKFGFSASGSLGGRQIHLIRSWSFTSTLITTTRRSIDNNEKKIMNMASA
With B1 as the molecule, how does the adsorption rate ([5]; 0.43 μM PnA, 5 mol % GM1, SHCS) read?
Its adsorption rate is “(3.7 ± 0.3) × 10^6 M^–1·s^–1”.

And the desorption rate ([5]; 0.43 μM PnA, 5 mol % GM1, SHCS)?
The desorption rate was “(1.0 ± 0.2) × 10^–3 s^–1”.

What about the “equilibrium binding affinity Ka” value ([5]; 0.43 μM PnA, SHCS) of the same molecule?
The value was “(3.7 ± 0.8) × 10^9 M^–1”.

What about the adsorption rate ([5]; 3 μM PnA, 5 mol % GM1, SHCS) of the same molecule?
The adsorption rate was “(3.9 ± 0.3) × 10^5 M^–1·s^–1”.

What about the desorption rate ([5]; 3 μM PnA, 5 mol % GM1, SHCS) of the same molecule?
Its desorption rate is “(2.2 ± 0.2) × 10^–3 s^–1”.

And the “equilibrium binding affinity Ka” value ([5]; 3 μM PnA, SHCS)?
The value was “(1.7 ± 0.2) × 10^8 M^–1”.

And the adsorption rate ([5]; 12 μM PnA, 5 mol % GM1, SHCS)?
The adsorption rate was “(1.1 ± 0.1) × 10^5 M^–1·s^–1”.

And the desorption rate ([5]; 12 μM PnA, 5 mol % GM1, SHCS)?
Its desorption rate is “(2.7 ± 0.2) × 10^–3 s^–1”.

And the “equilibrium binding affinity Ka” value ([5]; 12 μM PnA, SHCS)?
The value was “(4.1 ± 0.5) × 10^7 M^–1”.

And the Ka ([5]; 60 μM PnA, 5 mol % GM1, SHCS)?
The Ka was “(8.4 ± 1.4) × 10^6 M^–1”.

What about the adsorption rate ([5]; 60 μM PnA, 5 mol % GM1, SHCS) of the same molecule?
The adsorption rate was “(3.1 ± 0.3) × 10^4 M^–1·s^–1”.

And the desorption rate ([5]; 60 μM PnA, 5 mol % GM1, SHCS)?
Its desorption rate is “(3.7 ± 0.5) × 10^–3 s^–1”.

What about the koff [5, 9] of the same molecule?
Its koff is 1.0 ± 0.2 ×10^–3 s^–1.

And the kon [5, 9]?
The kon was 37 ± 3 ×10^5 M^–1·s^–1.

What about the Ka ([5]; [PnA] 0.43 μM, calculated by eq 2) of the same molecule?
The Ka was 37 ± 8 ×10^8 M^–1.

What about the koff [5, 10] of the same molecule?
Its koff is 2.2 ± 0.2 ×10^–3 s^–1.

And the kon [5, 10]?
Its kon is 3.9 ± 0.3 ×10^5 M^–1·s^–1.

What about the Ka ([5]; [PnA] 3.0 μM, calculated by eq 2) of the same molecule?
The Ka was 1.7 ± 0.2 ×10^8 M^–1.

And the koff [5, 11]?
The koff was 2.7 ± 0.2 ×10^–3 s^–1.

And the kon [5, 11]?
Its kon is 1.1 ± 0.1 ×10^5 M^–1·s^–1.

And the Ka ([5]; [PnA] 12.2 μM, calculated by eq 2)?
Its Ka is 0.41 ± 0.05 ×10^8 M^–1.

What about the nonspecific binding [6] of the same molecule?
Its nonspecific binding is “negligible nonspecific binding”.

And the Ka [7]?
The Ka was “(4.5 ± 1) × 10^6 M^–1”.

And the pI [8]?
Its pI is ~6.
